Calls of active or inactive are those of the source. The calls are words filed in the database; no cut-off is given here.
Assays:
[1] = (§1) Selectivity index, ratio of CC50 for African green monkey Vero cells to IC50 for Leishmania donovani amastigotes; format: functional
Procedure, shortened: (§2)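 Calculated as CC₅₀ on Vero cells divided by IC₅₀ on L. donovani intramacrophage amastigotes. Both values come from 72 h assays: MTT for Vero cells and a luciferase reporter for amastigotes.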

Leishmania donovani [2] = test: Antileishmanial activity against Leishmania donovani infected in golden hamster assessed as inhibition of parasite multiplication at 50 mg/kg, ip for 5 days measured after 7 days by Giemsa staining-based assay; format: functional; settings: for inhibition in vivo at 50 mg/kg: route intraperitoneal
Procedure, shortened: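 Hamsters infected with L. donovani received test compounds at 50 mg/kg/day ip for 5 days, starting after the infection was established. Parasite burden was determined by Giemsa staining. Efficacy was expressed as percent inhibition, comparing treated animals, untreated animals and the initial count in treated animals.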

Leishmania donovani [3] = test: Antileishmanial activity against Leishmania donovani amastigotes infected in mouse J774A1 cells after 72 hrs by luciferase reporter gene assay; format: functional, organism-based; settings: J774.A1, 72 h
Procedure, shortened: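 Macrophage cells were seeded at 4 × 10³ per well, held 24 h in a CO₂ incubator, and then infected with 4 × 10⁴ promastigotes, which transform into intracellular amastigotes. Compounds were added at 0.62–40 and incubated 72 h. Read-out was luminescence after Steady-Glo addition, with inhibition derived against untreated controls. IC₅₀ is the mean of two independent experiments.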

[4] = Cytotoxicity against African green monkey Vero cells after 72 hrs by MTT assay; format: cell-based; settings: chlorocebus sabaeus
Procedure, shortened: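 Monkey kidney Vero cells were exposed to compounds for 72 h. Viable cells were detected with MTT, and CC₅₀ was estimated by the Huber & Koella method. Values are the mean of two independent experiments.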

[5] = Cytotoxicity against mouse J774A1 cells after 72 hrs; format: cell-based; settings: j774.a1, 72 h
Syrian golden hamster = test: Toxicity in golden hamster at 50 mg/kg, ip; format: organism-based, Mesocricetus auratus; parameters: dose 50 mg/kg, route intraperitoneal; settings: in vivo
Leishmania donovani [6] = test: Antileishmanial activity against Leishmania donovani infected in golden hamster assessed as inhibition of parasite multiplication at 30 mg/kg, po for 5 days measured after 7 days by Giemsa staining-based assay; format: functional
Leishmania donovani [7] = test: Antileishmanial activity against Leishmania donovani infected in golden hamster assessed as inhibition of parasite multiplication at 40 mg/kg, ip for 5 days measured after 7 days by Giemsa staining-based assay; format: functional, organism-based; parameters: dose 40 mg/kg
Procedure, shortened: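 Reference-drug arm in the L. donovani-infected hamster model, dosed at 40 mg/kg ip daily for 5 days. After the infection was established, parasite burden was assessed by Giemsa staining. Percent inhibition came from comparing treated with untreated animals and with the initial count in treated animals.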

Vero = test: as §1; format: functional; procedure, shortened: as §2

| Molecule | Ratio CC50/IC50 [1] | inhibition in vivo at 50 mg/kg (Leishmania donovani [2]) [%] | IC50 (Leishmania donovani [3]) [µM] | CC50 at 72 h [4] [µM] | Activity [5] | Activity (Syrian golden hamster) | inhibition in vivo at 30 mg/kg (Leishmania donovani [6]) [%] | inhibition (Leishmania donovani [2]) | inhibition (Leishmania donovani [7]) [%] | Ratio CC50/IC50 (Vero) |
| --- | --- | --- | --- | --- | --- | --- | --- | --- | --- | --- |
| CSc1cc(/C=C/c2ccc(OCc3ccccc3)cc2)nc(N)n1 | 188 | 88.4 | 2 | 376 | Non-toxic | Non-toxic |  |  |  |  |
| CSc1cc(/C=C/c2ccc(OC3CCCCO3)cc2)nc(N)n1 (stereo not given) | 34 | 54.4 | 3.6 | 122 |  | Non-toxic |  |  |  |  |
| COc1cc(/C=C/c2cc(SC)nc(N)n2)ccc1O |  |  |  |  |  | Non-toxic |  |  |  |  |
| COc1ccc(Nc2cc(/C=C/c3ccc(OCc4ccccc4)cc3)nc(N)n2)cc1 | 116 | 78.1 | 0.5 | 57.8 |  | Non-toxic |  |  |  |  |
| CCOc1cc(/C=C/c2cc(SC)nc(N)n2)ccc1OC1CCCCO1 (stereo not given) | 19 | 33.5 | 12.9 | 248 |  | Non-toxic |  |  |  |  |
| COc1ccc(/C=C/c2cc(SC)nc(N)n2)cc1OC | 62 | 47.1 | 2 | 125 |  | Non-toxic |  |  |  |  |
| CSc1cc(/C=C/c2ccc(O)cc2)nc(N)n1 |  |  |  |  |  | Non-toxic |  |  |  |  |
| CSc1cc(/C=C/c2ccc(OS(=O)(=O)[O-])cc2)nc(N)n1.[Na+] | 48 | 55.1 | 6.3 | 301 |  | Non-toxic |  |  |  |  |
| CCCCCCCCCCCCCCCCOP(=O)([O-])OCC[N+](C)(C)C [MILTEFOSINE] | 4 |  |  |  |  |  | 98.1 |  |  |  |
| COc1cc(/C=C/c2cc(SC)nc(N)n2)cc(OC)c1OC |  |  | > 40 |  |  | Non-toxic |  | inactive |  |  |
| Sodium stibogluconate |  |  |  |  |  |  |  |  | 88.5 | > 7 |
| COc1ccc(/C=C/c2cc(SC)nc(N)n2)cc1 | 27 | 54.4 | 9.1 | 250 |  | Non-toxic |  |  |  |  |
| COc1ccc(Nc2cc(/C=C/c3ccc(OC4CCCCO4)cc3)nc(N)n2)cc1 (stereo not given) | 128 | 78.2 | 2.7 | 345 |  | Non-toxic |  |  |  |  |
